From ChEMBL document CHEMBL4257586, “Polyheteroaryl Oxazole/Pyridine-Based Compounds Selected in Vitro as G-Quadruplex Ligands Inhibit Rock Kinase and Exhibit Antiproliferative Activity” (J Med Chem, 2018)
Several values for one entry are separate records, joined by “and”; a condition that tells them apart may be missing. Equal entries are not always repeated. Activity calls are given as the source filed them. The calls are words filed in the database; no cut-off is given here.

Key:
Format in all cases: nucleic-acid assay
Quadruplex DNA [1] = experiment: Binding affinity to 6-FAM labeled human telomeric F21T G-quadruplex DNA assessed as change in melting temperature at 1 uM in K+ rich buffer (10 mM KCl, 90 mM LiCl, 10 mM Li cacodylate) by FRET assay
In short: (§1)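 FRET melting in duplicate. Dual-labelled oligo (6-FAM/TAMRA) at 0.2 μM with ligand at 1 μM, in 10 mM Li cacodylate pH 7.2. Buffer was 10 mM KCl + 90 mM LiCl for F21T and 1 mM KCl + 99 mM LiCl for FMycT. Sample annealed 90 °C 5 min, cooled to 4 °C overnight. Equilibrated 5 min at 25 °C, then ramped 0.5 °C/min to 95 °C. FAM read 492/516 nm, normalized; Tm taken at the fitted inflection point.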

dsDNA = experiment: Binding affinity to duplex 26 DNA (unknown origin) assessed as change in melting temperature at 1 uM by FRET
Quadruplex DNA [2] = experiment: Binding affinity to 6-FAM labeled human proto-oncogene sequence FMycT G-quadruplex DNA assessed as change in melting temperature at 1 uM in presence of K+ buffer (1 mM KCl, 99 mM LiCl, 10 mM Li cacodylate) by FRET assay; in short: as §1

| Compound | ΔTm (Quadruplex DNA [1]) | Activity (dsDNA) | ΔTm (Quadruplex DNA [2]) |
| --- | --- | --- | --- |
| CN(C)CCOc1cc(-c2cnc(-c3cccc(-c4cnco4)n3)o2)nc(-c2cnc(-c3cccc(-c4cnco4)n3)o2)c1 | 5 to 7 °C | inactive | 2.5 to 4.3 °C |
| c1cc(-c2cnc(-c3cccc(-c4cnco4)n3)o2)nc(-c2cnc(-c3cccc(-c4cnco4)n3)o2)c1 | 5 to 7 °C | inactive | 2.5 to 4.3 °C |
| c1cc(-c2cnco2)nc(-c2ncc(-c3cc(OCCN4CCCCC4)cc(-c4cnc(-c5cccc(-c6cnco6)n5)o4)n3)o2)c1 | 5 to 7 °C | inactive | 2.5 to 4.3 °C |

More lines, now with the values ahead:

| ΔTm (Quadruplex DNA [1]) | Activity (dsDNA) | ΔTm (Quadruplex DNA [2]) | Compound |
| --- | --- | --- | --- |
| 5.3 °C | inactive | 1.8 to 2.9 °C | c1ccc(-c2cnc(-c3cccc(-c4ncc(-c5ccccn5)o4)n3)o2)nc1 |
| 11.6 °C and 11 °C | inactive | 1.8 to 2.9 °C | CN(C)CCOc1cc(-c2ncc(-c3ccccn3)o2)nc(-c2ncc(-c3ccccn3)o2)c1 |
| – | inactive | – | c1ccc(-c2ncc(-c3cccc(-c4cnc(-c5ccccn5)o4)n3)o2)nc1 |
